The list is not random: actives were taken first. Their share in the collection is about 2.1%.
C2C12 statin – suppressors of simvastatin-induced myotoxicity in C2C12 myotubes. ATP luminescence, 48 h; scaled: DMSO 0, geranylgeraniol control 100. rescue of ATP level, % at 7.49 µM. hit rate 0.78% among 330,000;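 active = mean ATP rescue above about 67%, or every replicate alone reaching that limit, limit read from the data, passing the limit was not always enough; inconclusive = no clear call, values can overlap the other calls; inactive = mean under the limit and some replicate under it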;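 note: myotubes were challenged with 10 µM simvastatin during compound exposure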
Xi reactivation – activators of X-chromosome reactivation in mouse fibroblasts; XiGFP mouse fibroblasts, % GFP-positive cells imaging, 3 d; cells co-treated with 5-aza-dC sensitizer; scaled so ellipticine positive control = 100%; activation, % at 7.58 µM; hit rate 0.055% among 360,000; AID 743238;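 active = mean normalized replicate activation at least 10% and every replicate at or above 10%; inconclusive = only one of the two criteria met; inactive = mean below 10% and not all replicates reach 10%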
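Assay system: SV40-immortalized XiGFP fibroblast cells, line 68-5-11; buffer or medium: DMEM plus 5-aza-dC sensitizer; compound: one concentration, pinned; timing: compounds 3 days, fix/stain 15 min at room temperature; benchmarks: positive control ellipticine, 6 µM final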
DENV2 CPE – DENV2-induced cell death inhibition; DENV2-infected cells, cytopathic effect rescue, plate reader; CPE inhibition, % at 9.99 µM; hit rate 1.7% among 350,000; in the data active = CPE inhibition above about 20%, passing the limit was not always enough; inconclusive = no clear call, values can overlap the other calls; tested in BHK-21 cells
Cneo AK release – Cryptococcus neoformans lysis via adenylate kinase release. AID 651654. C. neoformans lysis, adenylate kinase release luminescence, 4 h; normalised: neutral wells 0, clomiphene wells 100. lysis activity, % at 15 µM. hit rate 0.2% among 360,000;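 active = mean lysis activity across replicates of at least 80%, whatever share of replicates individually reach that level; inactive = mean lysis activity below 80%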
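read-out = cell lysis signal | test system = log-phase Cryptococcus neoformans yeast cells | input = cells at 5 × 10^6 per mL | medium = fresh YPD growth medium | signal = luminescent adenylate kinase detection reagent | timing = 4 h at 37 °C static, read 1 h later | dosing = single dose | controls = Clomiphene as positive lysis control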
Numbers stand for hits; n = inactive; u = inconclusive; x = no result shown.

SMILES	C2C12 statin	Xi reactivation	DENV2 CPE	Cneo AK release
Cc1cccc(C)c1NC(=S)NC(C)CCc1ccccc1 (stereo unspecified)	n	n	46.9	n
CCOC(=O)C1=C(C)N=C2SCCC(=O)N2C1c1sccc1C (stereo unspecified)	n	x	x	n
CCN(C[C@H]1N[C@H](CO)[C@H]1c1ccc(-c2ccc(F)cc2)cc1)C(=O)COC	n	n	n	n
O=C(O)C[C@@H]1C[C@@H]2c3cc(NS(=O)(=O)c4ccccc4)ccc3O[C@@H]2[C@H](CO)O1	x	n	n	x
OC[C@H]1Nc2ccc(-c3cccc(F)c3)cc2[C@H]2[C@@H]1CCN2Cc1ccc(F)cc1	n	n	n	n
COc1ccccc1S(=O)(=O)N(C)C[C@H]1Oc2cc(C#CCC(C)C)ccc2S(=O)(=O)N([C@@H](C)CO)C[C@@H]1C	n	n	103	n
C[C@@H]1CCCCO[C@@H](CN(C)C(=O)c2ccncc2)[C@H](C)CN([C@H](C)CO)C(=O)c2cc(N(C)C)ccc2O1	n	n	n	n
CN(C)CC(=O)N1[C@H](CO)[C@H](c2ccccc2)C12CN(CCC(F)(F)F)C2	x	n	21	x
C=CCOC(=O)C1=C(C)N=C2SCCC(=O)N2C1c1cccs1 (stereo unspecified)	110.1	x	x	n
CCOc1cc(CNCCCN2CCOCC2)cc(Br)c1OCc1ccccc1Cl	n	n	n	n
O=C(C[C@@H]1CC[C@H]2[C@@H](COC[C@H](O)CN2C(=O)c2ccncc2)O1)NCc1ccc(-c2ccccc2)cc1	n	n	n	n
CC(C)(C)NC(=O)COc1coc(CN2CCN(Cc3ccccc3)CC2)cc1=O	n	n	57	n
COc1ccc(NC(=O)CSc2c3c(nc4ccccc24)CCCC3)c(OC)c1	n	n	x	n
COc1ccccc1NC(=O)CCC(=O)N/N=C(/C)c1ccc(C)cc1	x	n	n	x
O=C(C1CC1)N1CC[C@@H]2[C@H]1c1cc(-c3ccc(F)cc3)ccc1N[C@@H]2CO	n	n	122	n
O=C(NCc1ccccc1)c1ccc2c(c1)C(=O)N(Cc1cccnc1)C2=O	n	n	u	n
O=S(=O)(c1ccccc1)N1CC2(C1)[C@H](c1ccccc1)[C@H](CO)N2CC1CCCC1	x	n	n	x
Cc1oc(-c2ccc(Cl)cc2)cc1C(=O)O	n	n	n	x
CNC[C@@H]1OCCCC[C@H](C)Oc2ccc(NC(=O)Cc3ccccc3)cc2C(=O)N([C@@H](C)CO)C[C@H]1C	n	n	43.7	n
CC(C)C(c1nnnn1Cc1ccc(F)cc1)N1CCN(Cc2ccc3c(c2)OCO3)CC1 (stereo unspecified)	x	x	x	n
O=S(=O)(c1cccc(Br)c1)N1CCN(C(=S)NCC2CCCO2)CC1 (stereo unspecified)	x	n	67.7	x
COCC(=O)Nc1ccc2c(c1)OC[C@H](C)N(C(=O)c1ccccn1)C[C@H](C)[C@H](OC)CN(C)C2=O	n	n	x	n
O=C(CSc1nnc(-c2ccncc2)n1Cc1ccco1)Nc1nc(-c2ccccc2)cs1	97.5	x	x	n
C[C@@H]1CN([C@H](C)CO)C(=O)Cc2cc(NS(=O)(=O)c3ccc(F)cc3)ccc2O[C@@H]1CN(C)C(=O)Nc1ccccc1	n	n	n	n
CS(=O)(=O)N1CCN(C(=O)c2ccccc2F)CC1	95	x	x	n
SMILES	C2C12 statin	Xi reactivation	DENV2 CPE	Cneo AK release
CC(C)NC(=O)N(C)C[C@@H]1OCCCC[C@@H](C)Oc2ccc(NC(=O)Nc3ccccc3)cc2C(=O)N([C@@H](C)CO)C[C@H]1C	x	n	n	n
COCC(=O)Nc1ccc2c(c1)OC[C@@H](C)N(C(=O)c1ccncc1)C[C@@H](C)[C@H](OC)CN(C)C2=O	n	n	32.4	n
CC(C)NC(=O)N(C)C[C@H]1OCc2cn(nn2)CCCC(=O)N([C@@H](C)CO)C[C@@H]1C	n	n	32.4	n
O=C(/C=C/[C@H]1O[C@@H](n2ccc(=O)[nH]c2=O)[C@H](O)[C@@H]1O)NCc1cccs1	n	n	22.5	n
NC(=O)CC[C@H](NC(=O)[C@H](Cc1ccccc1)n1c(=O)[nH]c2ccccc2c1=O)C(=O)N1CCC[C@H]1C(=O)O	n	x	66.3	n
CC(NC(=O)C1CCCC1)C1CC2CCC1C2 (stereo unspecified)	x	n	n	x
CN1c2ccc(-c3ccccc3F)cc2[C@@H]2[C@@H](CCN2C(=O)c2cccc(F)c2)[C@@H]1CO	n	n	76	n
C[C@H]1CN([C@@H](C)CO)C(=O)c2cccc(NC(=O)C3CCCCC3)c2O[C@H]1CN(C)Cc1ccc2c(c1)OCO2	n	n	22.9	n
CCC(=O)Nc1ccc2c(c1)OC[C@H](C)N(Cc1ccccc1OC)C[C@H](C)[C@H](OC)CN(C)C2=O	n	n	n	n
C[C@H](CO)N1C[C@H](C)[C@@H](CN(C)C(=O)NC2CCCCC2)OCCCC[C@H](C)Oc2ccc(NS(=O)(=O)c3ccc(Cl)cc3)cc2C1=O	x	n	n	n
COCC(=O)N(C)C1(c2nnnn2CCOC(=O)Nc2cccc3ccccc23)CCCC1	98	x	x	n
C[C@@H]1CCCCO[C@@H](CN(C)Cc2ccc(Cl)c(Cl)c2)[C@@H](C)CN([C@H](C)CO)C(=O)c2cc(NC(=O)Nc3cccc4ccccc34)ccc2O1	x	n	22	n
CN(C)CCCNC(=O)[C@@H]1[C@@H](CO)[C@@H]2Cn3c(ccc(-c4ccc(F)cc4)c3=O)[C@H]1N2C	n	n	n	n
O=C(Nc1cccc(F)c1)N[C@H]1CC[C@H](CCn2cc(Cc3ccccc3)nn2)O[C@@H]1CO	n	n	n	n
S=C(NCCc1ccccc1)NC1CCC(NC(=S)NCCc2ccccc2)CC1 (stereo unspecified)	n	n	x	n
COc1cccc(NC(=O)CSc2nc(C)cs2)c1	108.6	x	x	n
COC(=O)[C@H]1[C@H](CO)[C@H]2Cn3c(ccc(C4=CCCCC4)c3=O)[C@H]2N1Cc1cccnc1	x	n	26	x
COc1ccc(C(=O)Nc2ccc3c(c2)OC[C@H](C)NC[C@H](C)[C@@H](OC)CN(C)C3=O)cc1	x	n	n	x
C[C@@H]1CN([C@@H](C)CO)C(=O)c2cc(NS(=O)(=O)c3cccs3)ccc2O[C@@H](C)CCCCO[C@@H]1CN(C)S(=O)(=O)c1cn(C)cn1	n	n	33.6	n
C[C@H]1CN([C@@H](C)CO)S(=O)(=O)c2ccc(C#CC(C)(C)O)cc2O[C@H]1CN(C)C	n	n	n	n
C[C@@H]1CN([C@@H](C)CO)C(=O)c2cc(C3=CCCC3)cnc2O[C@@H]1CN(C)Cc1ccc(C(=O)O)cc1	n	n	24.9	n
Cc1noc(C)c1NC(=O)N(C)C[C@H]1Oc2c(NS(=O)(=O)c3c(C)noc3C)cccc2C(=O)N([C@@H](C)CO)C[C@H]1C	x	n	n	n
O=C(c1ccccc1)N1[C@H](CO)[C@@H](c2ccccc2)C12CN(Cc1nccs1)C2	x	n	26.6	x
C[C@@H]1CN([C@@H](C)CO)C(=O)Cc2cc(N(C)C)ccc2O[C@@H]1CN(C)Cc1ccncc1	n	n	n	n
